Mac1 fbg inh: inhibitors of human CD11b/CD18 binding to fibrinogen; inhibition, % at 10 µM; 0.54% of 93,000 active; P05107+P11215; K562 CD11b/CD18 adhesion to fibrinogen, ATPlite luminescence; Mn2+ added to activate the integrin;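 active = primary inhibition of 50% or more at 10 µM, then 40% or more on retest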
Target sequence (P05107 whole entry, looked up, other chains not shown): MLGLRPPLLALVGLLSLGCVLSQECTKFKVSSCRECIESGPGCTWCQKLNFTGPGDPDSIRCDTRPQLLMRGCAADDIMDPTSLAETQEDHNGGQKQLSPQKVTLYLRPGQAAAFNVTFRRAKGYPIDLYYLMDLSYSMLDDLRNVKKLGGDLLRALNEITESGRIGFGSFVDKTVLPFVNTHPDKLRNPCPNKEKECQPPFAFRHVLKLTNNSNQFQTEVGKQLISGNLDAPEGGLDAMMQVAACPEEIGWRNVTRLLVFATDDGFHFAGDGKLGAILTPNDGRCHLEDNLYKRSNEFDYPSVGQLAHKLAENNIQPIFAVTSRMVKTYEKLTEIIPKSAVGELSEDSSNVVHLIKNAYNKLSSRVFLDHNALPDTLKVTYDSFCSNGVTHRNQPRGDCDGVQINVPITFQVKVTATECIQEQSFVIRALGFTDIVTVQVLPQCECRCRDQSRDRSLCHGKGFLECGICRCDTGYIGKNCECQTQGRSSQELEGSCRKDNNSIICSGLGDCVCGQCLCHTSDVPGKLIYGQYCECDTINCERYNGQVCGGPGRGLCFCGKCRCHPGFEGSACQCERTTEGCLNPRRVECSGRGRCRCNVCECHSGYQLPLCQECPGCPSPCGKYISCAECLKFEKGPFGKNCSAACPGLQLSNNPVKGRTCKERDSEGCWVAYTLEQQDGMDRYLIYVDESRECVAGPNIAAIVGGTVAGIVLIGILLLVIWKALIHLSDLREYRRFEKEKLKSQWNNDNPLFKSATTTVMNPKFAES
Pyk2 oligo antag: blocks oligomerization of human Pyk2 in cells; AID 1347419; Q14289; Q293 cells, Pyk2 FERM NanoBiT luminescence; stronger effect = lower value; z-score (the deposit names both 25 µM and 10 µM); 0.83% of 99,000 active;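 active = Z-score of -3 or lower, scaled per plate to the spread of control and sample wells; inactive = z-score above -3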;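 note: negative z-score means lost luminescence so less FERM oligomerization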
tolC growth inh: E. coli tolC mutant growth inhibition; E. coli BW25113 tolC mutant growth, OD615; growth inhibition, % at 10 µM (by protocol); 2.2% of 65,000 active; AID 573;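 active = growth inhibition at or above a cutoff equal to the mean over every tested compound plus 3 SD, cut at about 60% in these data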;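 note: growth measured after 20 h incubation at 37 °C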
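Assay system: tolC-deleted E. coli BW25113. Medium: kanamycin-containing LB broth (50 µg/mL). Dosing: 10 µM final, single dose. Timing: bacterial growth with compound for 20 h at 37 °C. Detection: A615 absorbance measurement. Read-out basis: growth inhibition in percent.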
Mac1 fbg enh: increases human CD11b/CD18 adhesion to fibrinogen. 0.07% of 93,000 active. K562 CD11b/CD18 adhesion to fibrinogen, ATPlite luminescence. P05107+P11215. activation, % at 10 µM. AID 1499;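 active = 10 µM primary screen giving 50% or more activity, confirmed by 40% or more on retest at that dose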
E coli WT exp: growth inhibitors of E. coli BW25113 wild type; OD600 absorbance; 0.15% of 98,000 active; growth inhibition, % at 100 µM;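 active = growth inhibition above about 50% at one test dose, limit read from the data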;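 note: growth measured after 20 h incubation at 37 °C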
Numbers stand for hits; . = inactive; / = no result given. Rows were chosen to be rich in hits. Some 2.3% of all compounds tested hit in one or more screens of this group.

SMILES	Mac1 fbg inh	Pyk2 oligo antag	tolC growth inh	Mac1 fbg enh	E coli WT exp
CCOC(=O)c1nn(-c2cccc(OC)c2)c(-c2ccccc2)c1C(=O)c1ccccc1	/	-4.2	/	/	.
CCOC(=O)c1c(NS(=O)(=O)c2cccc(OC)c2)sc2c1CCC2	.	.	79	.	.
O=C(Nc1nc2ccccc2s1)C1CCCN1S(=O)(=O)c1ccc(Cl)cc1 (stereo unspecified)	.	.	85.8	.	.
COc1ccc(C2C(C#N)=C(N)Oc3c2c(C)nn3-c2ccccc2)cc1Cn1nc(C)c([N+](=O)[O-])c1C (stereo unspecified)	.	.	/	51	.
CCN1CCN(c2cc3c(cc2F)c(=O)c(C(=O)O)cn3C2CC2)CC1	/	/	.	/	/
Nc1nc(SCC(=O)N2CCCc3ccccc32)n(-c2ccccc2)n1	.	/	.	.	.
Cc1cc(=O)[nH]c(SCC(=O)C23CC4CC(CC(C4)C2)C3)c1C#N	/	.	70	/	.
CCOc1cc(S(=O)(=O)N2CCN(Cc3ccccc3)CC2)ccc1Br	.	.	64	.	.
COc1ccccc1CNC(=O)c1c(N)n(CCCN2CCOCC2)c2nc3ccccc3nc12	.	.	/	.	.
CCCOc1ccc(C2C(C(=O)c3ccc(C)o3)=C(O)C(=O)N2Cc2cccnc2)cc1 (stereo unspecified)	.	/	67	.	/
Cc1ccccc1NC(=O)C(=O)NCc1ccccn1	.	.	/	.	.
Cc1sc2ncnc(NCC3(N4CCOCC4)CCCCC3)c2c1C	.	.	/	.	.
Cc1ccc2c(c1)c(C)c(C)n2CC(O)Cn1nc(C)c(Br)c1C (stereo unspecified)	.	.	81.7	.	.
COc1cccc2c1C(=O)O/C2=C/c1ccc2c(c1)OCO2	52	.	/	.	.
O=C(CC(=O)c1cc(Cl)ccc1O)c1ccccc1	/	.	96.6	/	.
COc1ccc(-c2cnc(N)nc2-c2ccc(OC)cc2O)cc1	.	-3.1	.	.	.
CCOc1ccccc1NC(=O)c1c(NC(=O)CNCc2ccco2)sc2c1CCC2	.	/	.	.	/
Cc1cc(C)c(C#N)c(SCC(=O)OC2CCCCC2)n1	.	.	73	.	.
CCOC(=O)c1nnn(-c2ccccc2)c1C	/	.	/	/	/
COC(=O)c1ccsc1NC(=O)CN1CCN(c2ccc(F)cc2)CC1	.	.	70	.	.
O=[N+]([O-])c1ccc(O)c(N=Cc2sc3ccccc3c2O)c1	/	.	/	/	/
NC(=O)[C@H](Cc1cc2ccccc2s1)NC(=O)[C@@H]1CC2(CC(c3cccc(NC(=O)[C@@H]4CCC(=O)N4)c3)=NO2)CN1C(=O)/C=C/c1c(F)cccc1Cl (stereo partly specified)	.	/	/	148.1	.
O=C1CC(N2CCN(Cc3ccc4c(c3)OCO4)CC2)C(=O)N1CCc1ccccc1 (stereo unspecified)	.	.	.	.	.
Cc1csc(NC(=O)c2cccn2C)n1	/	.	/	/	.
O=[N+]([O-])c1ccc(N=Nc2ccc(O)cc2O)cc1	94	.	/	.	.
SMILES	Mac1 fbg inh	Pyk2 oligo antag	tolC growth inh	Mac1 fbg enh	E coli WT exp
O=[N+]([O-])c1nn(-c2ccc3c(c2)OCCO3)n(O)c1=Nc1ccc(Cl)cc1	/	-3.44	/	/	.
COC(=O)Nc1ccc(S(=O)(=O)N2c3ccccc3CCC2C)cc1 (stereo unspecified)	.	-3.17	.	.	.
COc1c(N2CCN(C(=S)Nc3ccc(F)cc3)C(C)C2)c(F)cc2c(=O)c(C(=O)O)cn(C3CC3)c12 (stereo unspecified)	/	.	/	/	99
COc1ccc(N(C)C(=O)CCS(=O)(=O)c2cccc3nonc23)c(OC)c1	.	.	.	.	.
Cc1ccc(O)c(C(=O)CC(=O)c2cccc(F)c2)c1	.	.	100.0	.	.
CCc1ccccc1NS(=O)(=O)c1ccc(SC)cc1	.	.	73	.	.
Cc1cccc(-c2cc3nc4c(c(NCc5ccco5)n3n2)CCCC4)c1	.	.	/	.	.
Cc1sc2ncnc(NCC3COc4ccccc4O3)c2c1C (stereo unspecified)	99.5	/	/	.	/
CCN(c1ccccc1)S(=O)(=O)c1ccc(NCC2COc3ccccc3O2)nc1 (stereo unspecified)	.	.	61.6	.	.
COc1cccc(N2CCN(c3c4c(nc5ncnn35)CCC4)CC2)c1	51	.	.	.	.
CCOC(=O)c1cnc2ccc(C(=O)OC)cc2c1Nc1ccc2c(c1)OCCO2	/	.	/	/	.
COc1ccc(S(=O)(=O)N2CCCC2C(=O)Nc2ccc(C)cc2)cc1 (stereo unspecified)	/	.	.	/	.
CC(C)c1ccccc1NC(=O)c1cccc(NC(=O)c2ccccc2)c1	.	.	/	.	.
Cc1cccnc1Nc1nc(-c2ccc(O)cc2O)cs1	.	.	100	.	.
Cn1c(NC(=O)c2ccccc2NC(=O)C(C)(C)C)nc2ccccc21	.	/	99	.	.
COC(=O)/C=C1\C(=O)N(c2nc3ccc(OC)cc3s2)C(=S)N1c1ccc(F)cc1	.	/	/	.	.
COc1ccc(C(O)C(CN2CCOCC2)c2ccccc2)cc1F (stereo unspecified)	.	.	.	.	.
CCc1ccccc1N(C)C(=O)CCc1nc(-c2ccc(C)cc2)no1	.	.	100	.	.
O=C(NCC1COc2ccccc2O1)C1CCCN(S(=O)(=O)c2cnc[nH]2)C1 (stereo unspecified)	.	/	.	.	/
CCOC(=O)c1cnc(-n2nc(C)cc2C)nc1Nc1ccccc1OC	.	/	/	.	.
C=C(C)COc1ccc(-c2nc(N)nc(C)c2Oc2ccccc2OC)c(O)c1	.	.	.	.	.
N#Cc1ccccc1Cn1c(=O)n(C2CCCC2)c(=O)c2ccccc21	.	.	/	.	.
CCc1nc(C)cn1S(=O)(=O)c1cc(C)c(OC)c(C)c1C	79.9	.	/	.	.
O=C(NCCc1ccccc1)C1CCCN(C(=O)NC2CCCCC2)C1 (stereo unspecified)	.	.	.	.	.
COc1ccc2c(c1)C1(Nc3ccccc3-c3nc4ccccc4n31)C(=O)N2 (stereo unspecified)	.	.	.	.	.
SMILES	Mac1 fbg inh	Pyk2 oligo antag	tolC growth inh	Mac1 fbg enh	E coli WT exp
CC(C)Nc1cc(N2CCCC2)ccc1[N+](=O)[O-]	.	-3	/	.	.
CCOc1ccc(S(=O)(=O)N(CC(=O)N/N=C/c2cccs2)c2ccc(C)cc2)cc1	.	.	/	.	.
N#Cc1nc(Cc2cccc3ccccc23)oc1NCc1ccc(F)cc1	.	.	71	.	.
COCC(=O)Nc1sc2c(c1C(=O)OC)CCCC2	/	.	.	/	.
O=C(NCCc1ccccc1)c1nc2c(nnn2Cc2ccccc2Cl)c(=O)[nH]1	/	.	97	/	.
Cc1ccc(Cl)cc1N1CCN(C(=O)COc2ccc(S(=O)(=O)NC(C)C)cc2)CC1	.	/	63.1	.	.
COc1ccc(N2CCN(CC(=O)Nc3cc(C)on3)CC2)cc1	.	.	.	.	.
COC(=O)c1c(NC(=O)Cc2cccs2)sc2c1CCCC2	.	.	70	.	.
O=c1c2ccccc2n(Cc2cccc(F)c2)c(=O)n1C1CCCC1	.	.	77	.	.
COC(=O)N/N=C\c1c(C)nn(-c2ccccc2)c1Cl	.	/	/	.	/
CCOc1ccc(NC(=O)CC2C(=O)N(c3ccccc3)C(=O)N2CCc2cccs2)cc1 (stereo unspecified)	/	.	/	/	/
Cc1ccc(N=Nc2c(=O)[nH]n3c(C)cc(C)nc23)cc1	/	-3.81	/	/	.
O=S1(=O)Nc2c(ccc3cccnc23)-c2ccccc21	.	.	100	.	80
CC(=O)N1C2CCCCC2S[C@H]2CCCCC21 (stereo partly specified)	.	.	.	.	.
